Reference: ChEMBL document CHEMBL2177069, “Novel peptidomimetic compounds containing redox active chalcogens and quinones as potential anticancer agents” (Eur J Med Chem, 2012)

What was measured:
[1] = test system: SF-295; experiment: Cytotoxicity against human SF295 cells; format: functional
[2] = test system: HOP-62; experiment: Cytotoxicity against human HOP62 cells; format: functional
[3] = test system: UACC-62; experiment: Cytotoxicity against human UACC62 cells; format: functional
[4] = test system: SR; experiment: Cytotoxicity against human SR cells; format: functional
[5] = test system: IGROV-1; experiment: Cytotoxicity against human IGROV1 cells; format: functional
[6] = test system: SK-MEL-2; experiment: Cytotoxicity against human SK-MEL-2 cells; format: functional
[7] = Cytotoxicity against human 786-O cells; format: functional
[8] = test system: MDA-MB-468; experiment: Cytotoxicity against human MDA-MB-468 cells; format: functional
[9] = test system: RPMI-8226; experiment: Cytotoxicity against human RPMI8226 cells; format: functional
[10] = test system: COLO 205; experiment: Cytotoxicity against human COLO205 cells; format: functional
[11] = Cytotoxicity against human PHF cells after 24 hrs by MTT assay; format: cell-based
Outline: (§1)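 MTT assay. Cells were seeded at 50,000 cells/mL in medium with 10% fetal calf serum and grown for two days at 37 °C, 10% CO2. Serial dilutions of compound were then added for 24 h. MTT was added (final 0.5 mg/mL) for 2 h, and the formazan was pelleted, washed, dissolved in isopropanol with 0.4% HCl and read at 590 nm. IC50 is the concentration giving 50% of untreated-control absorbance, taken from dose-response curves; mean of two parallel experiments.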

[12] = test system: SN12C; experiment: Cytotoxicity against human SN12C cells; format: functional
[13] = test system: HCT-15; experiment: Cytotoxicity against human HCT15 cells; format: functional
[14] = test system: Saccharomyces cerevisiae; experiment: Growth inhibition of GTT2-deficient Saccharomyces cerevisiae YLL060C mutant at 20 ug/disc after 24 to 48 hrs by agar diffusion assay; format: functional; conditions: read-out: DIZ
Outline: (§2)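 S. cerevisiae deletion mutants or wild type grown on YPD, seeded into liquid agar medium at an optical density of 0.1. 6 mm paper discs soaked with methanolic compound solution were placed on the plates and incubated at 30 °C. Growth was checked after 1 and 2 days, and the inhibition zone diameter was recorded in mm.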

[15] = test system: HT-29; experiment: Cytotoxicity against human HT-29 cells; format: functional
[16] = test system: Saccharomyces cerevisiae; experiment: Growth inhibition of PST2-deficient Saccharomyces cerevisiae YDR032C mutant at 20 ug/disc 24 to 48 hrs by agar diffusion assay; format: functional; conditions: read-out: DIZ; outline: as §2
[17] = test system: NCI/ADR-RES; experiment: Cytotoxicity against human NCI/ADR-RES cells; format: functional
[18] = test system: SK-MEL-28; experiment: Cytotoxicity against human SK-MEL-28 cells; format: functional
[19] = test system: A498; experiment: Cytotoxicity against human A498 cells after 24 hrs by MTT assay; format: functional, cell-based; conditions: A498, 24 h; outline: as §1
[20] = test system: NCI-H322M; experiment: Cytotoxicity against human NCI-H322M cells; format: functional
[21] = test system: HCT-116; experiment: Cytotoxicity against human HCT116 cells; format: functional
[22] = read-out: pLC50 (the source's name) (converted)

In the case of `CC1=C([Se]CC(OC(=O)[C@@H](CSSC(C)(C)C)NC(=O)C(C)(C)C)C(=O)NCCCCCC(=O)OCc2ccccc2)C(=O)c2ccccc2C1=O` (stereo not given in full), the GI50 [1] is reported as 0.316 µM, the LC50 [1] is reported as greater than 100 µM and the TGI ([1]; read-out: pTGI (converted)) is reported as 1.95 µM. For the same compound, the GI50 [2] was 1.02 µM, the LC50 [2] was 9.12 µM and the TGI ([2]; read-out: pTGI (converted)) was 3.02 µM. The GI50 [3] was 1.95 µM, the LC50 [3] was 8.13 µM and the TGI ([3]; read-out: pTGI (converted)) was 3.98 µM. The GI50 [4] was 3.8 µM, the LC50 [4] was greater than 100 µM and the TGI ([4]; read-out: pTGI (converted)) was 18.6 µM. For the same compound, the GI50 [5] was 1.91 µM, the LC50 (concentration killing 50% of cells) [5] was 7.08 µM and the TGI ([5]; read-out: pTGI (converted)) was 3.63 µM. It also gave a GI50 [6] of 2.24 µM, an LC50 [6] of 39.8 µM and a TGI ([6]; read-out: pTGI (converted)) of 5.01 µM. The GI50 ([7]; 786-0) was 2.09 µM, the LC50 ([7]; 786-0) was 6.31 µM and the TGI ([7]; 786-0, read-out: pTGI (converted)) was 3.63 µM. For the same compound, the GI50 [8] was 2.19 µM, the LC50 [8] was 8.51 µM and the TGI ([8]; read-out: pTGI (converted)) was 4.37 µM. For the same compound, the GI50 [9] was 2.34 µM, the LC50 [9] was greater than 100 µM and the TGI ([9]; read-out: pTGI (converted)) was 6.76 µM. For the same compound, the GI50 [10] was 1.82 µM, the CC50 [10, 22] was 6.76 µM and the TGI ([10]; read-out: pTGI (converted)) was 3.47 µM. The IC50 [11] was 4 µM, the GI50 [12] was 2 µM and the LC50 [12] was 7.59 µM. The TGI ([12]; read-out: pTGI (converted)) was 3.89 µM, the GI50 [13] was 3.24 µM and the LC50 [13] was 66.1 µM. For the same compound, the TGI ([13]; read-out: pTGI (converted)) was 12.9 µM, the zone of inhibition at 20 µg/disc [14] was 12 mm and the GI50 [15] was 2.69 µM. It also gave an LC50 [15] greater than 100 µM, a TGI ([15]; read-out: pTGI (converted)) of 7.41 µM and a zone of inhibition at 20 µg/disc [16] of 11 mm. The GI50 [17] was 3.39 µM, the CC50 [17, 22] was greater than 100 µM and the TGI ([17]; read-out: pTGI (converted)) was 11.5 µM. The GI50 [18] was 1.91 µM, the LC50 [18] was 6.46 µM and the TGI ([18]; read-out: pTGI (converted)) was 3.55 µM. The IC50 [19] was 13 µM, the GI50 [20] was 0.398 µM and the LC50 [20] was greater than 100 µM. For the same compound, the TGI ([20]; read-out: pTGI (converted)) was 2.29 µM, the GI50 [21] was 1.55 µM and the LC50 [21] was 8.91 µM. For the same compound, the TGI ([21]; read-out: pTGI (converted)) was 3.72 µM.
